Reference: ChEMBL document CHEMBL1255501, “Heteroresistance of Cryptococcus gattii to fluconazole” (2010)

How the values were obtained:
[1] = system: Cryptococcus gattii species complex; assay: Antimicrobial activity against Cryptococcus gattii serotype B isolate RB-11 assessed as concentration required for heteroresistance; type: functional, Cryptococcus bacillisporus
[2] = system: Cryptococcus gattii species complex; assay: Antimicrobial activity against Cryptococcus gattii serotype B isolate RB22 assessed as heteroresistant isolates at 2 ug/ml; type: functional, Cryptococcus bacillisporus
Procedure, shortened: (§1)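 Population analysis: saline cell suspensions (1 × 103 to 4 × 10^3 CFU/ml) plated on plain YPD agar or YPD agar with various fluconazole concentrations; growth recorded after 72 h at 30°C; percentage of resistant subpopulation at each drug level calculated relative to drug-free plate growth.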

[3] = system: Cryptococcus bacillisporus; assay: Antimicrobial activity against Cryptococcus gattii serotype C isolate NIH191 assessed as heteroresistant isolates at 2 ug/ml; type: functional; procedure, shortened: as §1
[4] = system: Cryptococcus gattii species complex; assay: Antimicrobial activity against Cryptococcus gattii serotype C isolate NIH298 assessed as heteroresistant isolates at 2 ug/ml; type: functional, Cryptococcus bacillisporus
Procedure, shortened: (§2)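 Cell suspensions of 1 × 10^3 to 4 × 10^3 CFU/ml were made in sterile saline and plated on plain YPD agar or YPD agar with various fluconazole concentrations. Plates were incubated at 30°C for 72 h, and the percentage of resistant subpopulation emerging was recorded.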

[5] = system: Cryptococcus gattii species complex; assay: Antimicrobial activity against Cryptococcus gattii serotype C isolate H0058-1-818 assessed as heteroresistant isolates at 2 ug/ml; type: functional, Cryptococcus bacillisporus; procedure, shortened: as §1
[6] = system: Cryptococcus gattii species complex; assay: Antimicrobial activity against Cryptococcus gattii serotype B isolate NIH184 assessed as heteroresistant isolates at 4 ug/ml; type: functional, Cryptococcus bacillisporus
Procedure, shortened: (§3)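 Population analysis: cells suspended in sterile saline at 1 × 10³ to 4 × 10³ CFU/ml and plated on plain YPD agar or YPD agar with various fluconazole concentrations. Plates incubated at 30°C for 72 h. The resistant subpopulation at each concentration is recorded as a percentage of the population.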

[7] = system: Cryptococcus deuterogattii; assay: Antimicrobial activity against Cryptococcus gattii serotype B isolate NIH444 assessed as heteroresistant isolates at 4 ug/ml; type: functional, Cryptococcus bacillisporus; procedure, shortened: as §3
[8] = system: Cryptococcus gattii species complex; assay: Antimicrobial activity against Cryptococcus gattii serotype B isolate NIH367 assessed as heteroresistant isolates at 4 ug/ml; type: functional, Cryptococcus bacillisporus; procedure, shortened: as §3
[9] = system: Cryptococcus gattii species complex; assay: Antimicrobial activity against Cryptococcus gattii serotype B isolate RB3 assessed as heteroresistant isolates at 4 ug/ml; type: functional, Cryptococcus bacillisporus; procedure, shortened: as §1
[10] = system: Cryptococcus gattii species complex; assay: Antimicrobial activity against Cryptococcus gattii serotype C isolate H0058-1-2023 assessed as heteroresistant isolates at 4 ug/ml; type: functional, Cryptococcus bacillisporus; procedure, shortened: as §1
[11] = system: Cryptococcus gattii species complex; assay: Antimicrobial activity against Cryptococcus gattii serotype B isolate RB-14 assessed as concentration required for heteroresistance; type: functional, Cryptococcus bacillisporus
[12] = system: Cryptococcus gattii species complex; assay: Antimicrobial activity against Cryptococcus gattii serotype B isolate RB-17 assessed as concentration required for heteroresistance; type: functional, Cryptococcus bacillisporus
[13] = system: Cryptococcus gattii species complex; assay: Antimicrobial activity against Cryptococcus gattii serotype B isolate RAM-002 assessed as concentration required for heteroresistance; type: functional, Cryptococcus bacillisporus
[14] = system: Cryptococcus gattii species complex; assay: Antimicrobial activity against Cryptococcus gattii serotype B isolate VPB571-058 assessed as concentration required for heteroresistance; type: functional, Cryptococcus bacillisporus
[15] = system: Cryptococcus gattii species complex; assay: Antimicrobial activity against Cryptococcus gattii serotype C isolate NIH298 assessed as concentration required for heteroresistance; type: functional, Cryptococcus bacillisporus
Procedure, shortened: (§4)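 […] on YPD agar at 4 to 128 μg/ml. The lowest drug concentration at which minor resistant subpopulations emerged within the patch was scored as the strain's level of heteroresistance.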

[16] = system: Cryptococcus gattii species complex; assay: Antimicrobial activity against Cryptococcus gattii serotype C isolate NIH312 assessed as concentration required for heteroresistance; type: functional, Cryptococcus bacillisporus; procedure, shortened: as §4
[17] = system: Cryptococcus gattii species complex; assay: Antimicrobial activity against Cryptococcus gattii serotype C isolate NIH917 assessed as concentration required for heteroresistance; type: functional, Cryptococcus bacillisporus; procedure, shortened: as §4
[18] = system: Cryptococcus gattii species complex; assay: Antimicrobial activity against Cryptococcus gattii serotype C isolate H0058-1-2086 assessed as concentration required for heteroresistance; type: functional, Cryptococcus bacillisporus
[19] = system: Cryptococcus gattii species complex; assay: Antimicrobial activity against Cryptococcus gattii serotype C isolate H0058-1-1875 assessed as concentration required for heteroresistance; type: functional, Cryptococcus bacillisporus
[20] = system: Cryptococcus gattii species complex; assay: Antimicrobial activity against Cryptococcus gattii serotype C isolate H0058-1-1941 assessed as concentration required for heteroresistance; type: functional, Cryptococcus bacillisporus
[21] = system: Cryptococcus gattii species complex; assay: Antimicrobial activity against Cryptococcus gattii serotype B isolate NIH412 assessed as concentration required for heteroresistance; type: functional, Cryptococcus bacillisporus
Procedure, shortened: (§5)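 Fluconazole spot test: 10-fold serial dilutions of each single-colony-purified strain spotted on YPD agar alone and YPD agar with fluconazole at 4 to 128 μg/ml. The level of heteroresistance to fluconazole (LHF) is the lowest drug concentration at which minor resistant subpopulations emerge within the spot.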

[22] = system: Cryptococcus gattii species complex; assay: Antimicrobial activity against Cryptococcus gattii serotype B isolate NIH189 assessed as concentration required for heteroresistance; type: functional, Cryptococcus bacillisporus; procedure, shortened: as §5
[23] = system: Cryptococcus gattii species complex; assay: Antimicrobial activity against Cryptococcus gattii serotype B isolate RB-4 assessed as concentration required for heteroresistance; type: functional, Cryptococcus bacillisporus
[24] = system: Cryptococcus gattii species complex; assay: Antimicrobial activity against Cryptococcus gattii serotype C isolate NIH403 assessed as concentration required for heteroresistance; type: functional, Cryptococcus bacillisporus; procedure, shortened: as §4
[25] = system: Cryptococcus bacillisporus; assay: Antimicrobial activity against Cryptococcus gattii serotype C isolate NIH191 assessed as heteroresistant isolates at 16 ug/ml; type: functional; procedure, shortened: as §1
[26] = system: Cryptococcus gattii species complex; assay: Antimicrobial activity against Cryptococcus gattii serotype C isolate H0058-1-1686 assessed as heteroresistant isolates at 16 ug/ml; type: functional, Cryptococcus bacillisporus; procedure, shortened: as §1
[27] = system: Cryptococcus gattii species complex; assay: Antimicrobial activity against Cryptococcus gattii serotype B isolate NIH286 assessed as heteroresistant isolates at 32 ug/ml; type: functional, Cryptococcus bacillisporus; procedure, shortened: as §3
[28] = system: Cryptococcus gattii species complex; assay: Antimicrobial activity against Cryptococcus gattii serotype B isolate RB14 assessed as heteroresistant isolates at 32 ug/ml; type: functional, Cryptococcus bacillisporus; procedure, shortened: as §1
[29] = system: Cryptococcus gattii species complex; assay: Antimicrobial activity against Cryptococcus gattii serotype B isolate VPB572-058 assessed as heteroresistant isolates at 32 ug/ml; type: functional, Cryptococcus bacillisporus; procedure, shortened: as §1
[30] = system: Cryptococcus gattii species complex; assay: Antimicrobial activity against Cryptococcus gattii serotype C isolate NIH18 assessed as heteroresistant isolates at 32 ug/ml; type: functional, Cryptococcus bacillisporus, serotype B isolate  NIH18; procedure, shortened: as §1
[31] = system: Cryptococcus gattii species complex; assay: Antimicrobial activity against Cryptococcus gattii serotype B isolate NIH184 assessed as heteroresistant isolates at 8 ug/ml; type: functional, Cryptococcus bacillisporus; procedure, shortened: as §3
[32] = system: Cryptococcus deuterogattii; assay: Antimicrobial activity against Cryptococcus gattii serotype B isolate NIH444 assessed as heteroresistant isolates at 8 ug/ml; type: functional, Cryptococcus bacillisporus; procedure, shortened: as §3
[33] = system: Cryptococcus gattii species complex; assay: Antimicrobial activity against Cryptococcus gattii serotype B isolate B5788 assessed as heteroresistant isolates at 8 ug/ml; type: functional, Cryptococcus bacillisporus; procedure, shortened: as §3
[34] = system: Cryptococcus gattii species complex; assay: Antimicrobial activity against Cryptococcus gattii serotype B isolate B5765 assessed as heteroresistant isolates at 8 ug/ml; type: functional, Cryptococcus bacillisporus; procedure, shortened: as §3
[35] = system: Cryptococcus gattii species complex; assay: Antimicrobial activity against Cryptococcus gattii serotype B isolate RB14 assessed as heteroresistant isolates at 8 ug/ml; type: functional, Cryptococcus bacillisporus; procedure, shortened: as §1
[36] = system: Cryptococcus bacillisporus; assay: Antimicrobial activity against Cryptococcus gattii serotype C isolate NIH191 assessed as heteroresistant isolates at 8 ug/ml; type: functional; procedure, shortened: as §2
[37] = system: Cryptococcus gattii species complex; assay: Antimicrobial activity against Cryptococcus gattii serotype C isolate NIH298 assessed as heteroresistant isolates at 8 ug/ml; type: functional, Cryptococcus bacillisporus; procedure, shortened: as §2
[38] = system: Cryptococcus gattii species complex; assay: Antimicrobial activity against Cryptococcus gattii serotype C isolate H0058-1-818 assessed as heteroresistant isolates at 8 ug/ml; type: functional, Cryptococcus bacillisporus; procedure, shortened: as §1
[39] = system: Cryptococcus gattii species complex; assay: Antimicrobial activity against Cryptococcus gattii serotype B isolate NIH198 assessed as heteroresistant isolates at 16 ug/ml; type: functional, Cryptococcus bacillisporus; procedure, shortened: as §3
[40] = system: Cryptococcus deuterogattii; assay: Antimicrobial activity against Cryptococcus gattii serotype B isolate NIH444 assessed as heteroresistant isolates at 16 ug/ml; type: functional, Cryptococcus bacillisporus; procedure, shortened: as §3
[41] = system: Cryptococcus gattii species complex; assay: Antimicrobial activity against Cryptococcus gattii serotype B isolate NIH367 assessed as heteroresistant isolates at 16 ug/ml; type: functional, Cryptococcus bacillisporus; procedure, shortened: as §3
[42] = system: Cryptococcus gattii species complex; assay: Antimicrobial activity against Cryptococcus gattii serotype C isolate NIH113 assessed as heteroresistant isolates at 16 ug/ml; type: functional, Cryptococcus bacillisporus; procedure, shortened: as §1
[43] = system: Cryptococcus gattii species complex; assay: Antimicrobial activity against Cryptococcus gattii serotype C isolate NIH34 assessed as heteroresistant isolates at 16 ug/ml; type: functional, Cryptococcus bacillisporus; procedure, shortened: as §2

SMILES: OC(Cn1cncn1)(Cn1cncn1)c1ccc(F)cc1F [FLUCONAZOLE]
- Activity [1]: 32 µg/mL
- Activity [2]: 100%
- Activity [3]: 100%
- Activity [4]: 100%
- Activity [5]: 100%
- Activity [6]: 100%
- Activity [7]: 100%
- Activity [8]: 100%
- Activity [9]: 100%
- Activity [10]: 100%
- Activity [11]: 32 µg/mL
- Activity [12]: 32 µg/mL
- Activity [13]: 32 µg/mL
- Activity [14]: 32 µg/mL
- Activity [15]: 32 µg/mL
- Activity [16]: 32 µg/mL
- Activity [17]: 32 µg/mL
- Activity [18]: 32 µg/mL
- Activity [19]: 32 µg/mL
- Activity [20]: 32 µg/mL
- Activity [21]: 4 µg/mL
- Activity [22]: 16 µg/mL
- Activity [23]: 32 µg/mL
- Activity [24]: 16 µg/mL
- Activity [25]: 100%
- Activity [26]: 100%
- Activity [27]: 0.06%
- Activity [28]: 0.8%
- Activity [29]: 1.6%
- Activity [30]: 0.44%
- Activity [31]: 100%
- Activity [32]: 100%
- Activity [33]: 5.7%
- Activity [34]: 100%
- Activity [35]: 100%
- Activity [36]: 100%
- Activity [37]: 100%
- Activity [38]: 100%
- Activity [39]: 1.9%
- Activity [40]: 100%
- Activity [41]: 9%
- Activity [42]: 100%
- Activity [43]: 0.22%
